Assay results: ChEMBL document CHEMBL1759833, “Synthesis and biological evaluation of some 4-functionalized-pyrazoles as antimicrobial agents” (2011)
Converted amounts (≈) assume the structure as drawn.

Key:
Format in all cases: functional
Staphylococcus aureus [1] = assay: Antibacterial activity against Staphylococcus aureus MTCC 96 for 24 hrs by agar diffusion method
Summary of the method: (§1)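 Agar well diffusion on Mueller Hinton agar plates swabbed with bacterial suspension of approx. 1.5 × 10⁸ cfu/mL. 8 mm wells were loaded with compound at 4.0 mg/mL in DMSO. Plates were incubated 37 °C for 24 h. Read-out was inhibition zone diameter in mm, including the 8 mm well, as mean of three replicates. Controls were DMSO (negative) and ciprofloxacin (positive).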

Bacillus subtilis [2] = assay: Antibacterial activity against Bacillus subtilis MTCC 121 for 24 hrs by agar diffusion method; summary of the method: as §1
Staphylococcus aureus [3] = assay: Antibacterial activity against Staphylococcus aureus MTCC 96 for 24 hrs by macrodilution method; conditions: MTCC 96, 24 h
Summary of the method: (§2)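 MIC by NCCLS macrodilution tube method. Tubes were inoculated with bacteria at 1.5 × 10⁸ cfu/mL and incubated at 37 °C for 24 h. Turbidity was scored visually. Ciprofloxacin served as control.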

Bacillus subtilis [4] = assay: Antibacterial activity against Bacillus subtilis MTCC 121 for 24 hrs by macrodilution method; conditions: MTCC 121, 24 h; summary of the method: as §2
Aspergillus niger = assay: Antifungal activity against Aspergillus niger MTCC 282 assessed as inhibition of mycelial growth for 7 days by poisoned food method
Summary of the method: (§3)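 Poisoned food method. Compound at 4.0 mg/mL in DMSO was mixed into agar, poured and solidified at room temperature. Each plate was inoculated centrally with an 8 mm plug from an actively growing colony and incubated at 25 °C for 7 days. Colony diameter was converted to percent mycelial inhibition, in triplicate. Controls were DMSO (negative) and fluconazole (positive).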

Aspergillus flavus = assay: Antifungal activity against Aspergillus flavus MTCC 871 assessed as inhibition of mycelial growth for 7 days by poisoned food method; summary of the method: as §3

| SMILES | diameter of the inhibition zone (DIZ) (Staphylococcus aureus [1]) [mm] | diameter of the inhibition zone (DIZ) (Bacillus subtilis [2]) [mm] | MIC (Staphylococcus aureus [3]) [µg/mL] | MIC (Bacillus subtilis [4]) [µg/mL] | inhibition (INH) (Aspergillus niger) [%] | inhibition (INH) (Aspergillus flavus) [%] |
| --- | --- | --- | --- | --- | --- | --- |
| NS(=O)(=O)c1ccc(-n2cc(C(=O)O)c(-c3ccccc3)n2)cc1 | 15.3 | 16.6 | 128 (≈ 373 µM) | 128 (≈ 373 µM) | 50 | 55.5 |
| Cc1ccc(-c2nn(-c3ccc(S(N)(=O)=O)cc3)cc2C(=O)O)cc1 | 14.6 | 17.3 | > 128 | 64 (≈ 179 µM) | 46.6 | 51.1 |
| COc1ccc(-c2nn(-c3ccc(S(N)(=O)=O)cc3)cc2C(=O)O)cc1 | 15.6 | 17 | 128 (≈ 343 µM) | 64 (≈ 171 µM) | 44.4 | 44.4 |
| NS(=O)(=O)c1ccc(-n2cc(C(=O)O)c(-c3ccc(F)cc3)n2)cc1 | 15 | 18.6 | 128 (≈ 354 µM) | 64 (≈ 177 µM) | 52.5 | 48.8 |
| NS(=O)(=O)c1ccc(-n2cc(C(=O)O)c(-c3ccc(Cl)cc3)n2)cc1 | 18.6 | 21.6 | 64 (≈ 169 µM) | 32 (≈ 84.7 µM) | 45.5 | 44.4 |
| NC(=S)c1cn(-c2ccc(S(N)(=O)=O)cc2)nc1-c1ccc(F)cc1 | 17.6 | 15.3 | 64 (≈ 170 µM) | 128 (≈ 340 µM) | 44.4 | 61.1 |
| NC(=S)c1cn(-c2ccc(S(N)(=O)=O)cc2)nc1-c1ccc(Cl)cc1 | 18.3 | 14.6 | 64 (≈ 163 µM) | > 128 | 50 | 52.5 |
| NC(=S)c1cn(-c2ccc(S(N)(=O)=O)cc2)nc1-c1ccc(Br)cc1 | 21.6 | 18.3 | 32 (≈ 73.2 µM) | 64 (≈ 146 µM) | 44.4 | 51.1 |
| NC(=S)c1cn(-c2ccc(S(N)(=O)=O)cc2)nc1-c1cccs1 | 20.3 | 17.6 | 64 (≈ 176 µM) | 64 (≈ 176 µM) | 61.1 | 55.5 |
| NS(=O)(=O)c1ccc(-n2cc(C(=O)O)c(-c3ccc(Br)cc3)n2)cc1 | 15.6 | 14.3 | 128 (≈ 303 µM) | > 128 | 51.1 | 45.5 |
| NS(=O)(=O)c1ccc(-n2cc(C(=O)O)c(-c3ccc([N+](=O)[O-])cc3)n2)cc1 | 14.6 | 15 | > 128 | 128 (≈ 330 µM) | 61.1 | 57.7 |
| NS(=O)(=O)c1ccc(-n2cc(C(=O)O)c(-c3cccs3)n2)cc1 | 18.6 | 15.6 | 64 (≈ 183 µM) | 128 (≈ 366 µM) | 57.7 | 55.5 |
| NC(=S)c1cn(-c2ccc(S(N)(=O)=O)cc2)nc1-c1ccccc1 | 15.3 | 15 | 128 (≈ 357 µM) | 128 (≈ 357 µM) | 50 | 53.3 |
| Cc1ccc(-c2nn(-c3ccc(S(N)(=O)=O)cc3)cc2C(N)=S)cc1 | 21.6 | 16.3 | 32 (≈ 85.9 µM) | 128 (≈ 344 µM) | 44.4 | 51.1 |
| COc1ccc(-c2nn(-c3ccc(S(N)(=O)=O)cc3)cc2C(N)=S)cc1 | 16.6 | 15.6 | 128 (≈ 329 µM) | 128 (≈ 329 µM) | 55.5 | 57.7 |
| O=C(O)c1cn(C2CC2)c2cc(N3CCNCC3)c(F)cc2c1=O [CIPROFLOXACIN] | 27.6 | 26.3 | 5 (≈ 15.1 µM) | 5 (≈ 15.1 µM) |  |  |
| OC(Cn1cncn1)(Cn1cncn1)c1ccc(F)cc1F [FLUCONAZOLE] |  |  |  |  | 75.3 | 74.6 |
